Common to all, as to format: biochemical
The target in one experiment is T1, h-e5’NT (Homo sapiens, UniProt P21589).
T1 sequence (P21589 27-574): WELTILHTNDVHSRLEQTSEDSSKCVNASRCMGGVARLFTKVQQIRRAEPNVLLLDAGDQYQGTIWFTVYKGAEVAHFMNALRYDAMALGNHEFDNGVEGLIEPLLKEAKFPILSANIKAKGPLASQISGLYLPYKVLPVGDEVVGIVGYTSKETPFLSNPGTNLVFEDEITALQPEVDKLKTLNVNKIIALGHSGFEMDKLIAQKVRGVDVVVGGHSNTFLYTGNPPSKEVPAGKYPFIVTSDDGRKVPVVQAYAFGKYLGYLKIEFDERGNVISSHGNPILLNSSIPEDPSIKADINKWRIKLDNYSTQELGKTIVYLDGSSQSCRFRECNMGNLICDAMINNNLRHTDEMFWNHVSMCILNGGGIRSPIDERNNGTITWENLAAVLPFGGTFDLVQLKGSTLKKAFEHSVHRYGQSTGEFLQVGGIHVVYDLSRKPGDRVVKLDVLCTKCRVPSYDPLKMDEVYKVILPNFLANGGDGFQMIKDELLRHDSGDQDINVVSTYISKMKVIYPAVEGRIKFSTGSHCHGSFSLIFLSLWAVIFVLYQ
As to the kind of experiment: h-e5’NT activity assay. As to conditions: for inhibition at 100 µM: read-out: % Inhibition h-e5’NT. The procedure, abridged:
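Human ecto-5′-nucleotidase from transfected COS-7 cells was pre-incubated 10 min at 37 °C with compound (0.1 mM final) in 50 mM Tris–HCl with MgCl₂ and CaCl₂, pH 7.4. The reaction was started with AMP (2 mM solution as added) and run 20 min at 37 °C. Released phosphate was detected with malachite green at 630 nm, in triplicate.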

In another experiment the target is T2, h-NPP1 (Homo sapiens, UniProt P22413).
T2 sequence (P22413 1-925): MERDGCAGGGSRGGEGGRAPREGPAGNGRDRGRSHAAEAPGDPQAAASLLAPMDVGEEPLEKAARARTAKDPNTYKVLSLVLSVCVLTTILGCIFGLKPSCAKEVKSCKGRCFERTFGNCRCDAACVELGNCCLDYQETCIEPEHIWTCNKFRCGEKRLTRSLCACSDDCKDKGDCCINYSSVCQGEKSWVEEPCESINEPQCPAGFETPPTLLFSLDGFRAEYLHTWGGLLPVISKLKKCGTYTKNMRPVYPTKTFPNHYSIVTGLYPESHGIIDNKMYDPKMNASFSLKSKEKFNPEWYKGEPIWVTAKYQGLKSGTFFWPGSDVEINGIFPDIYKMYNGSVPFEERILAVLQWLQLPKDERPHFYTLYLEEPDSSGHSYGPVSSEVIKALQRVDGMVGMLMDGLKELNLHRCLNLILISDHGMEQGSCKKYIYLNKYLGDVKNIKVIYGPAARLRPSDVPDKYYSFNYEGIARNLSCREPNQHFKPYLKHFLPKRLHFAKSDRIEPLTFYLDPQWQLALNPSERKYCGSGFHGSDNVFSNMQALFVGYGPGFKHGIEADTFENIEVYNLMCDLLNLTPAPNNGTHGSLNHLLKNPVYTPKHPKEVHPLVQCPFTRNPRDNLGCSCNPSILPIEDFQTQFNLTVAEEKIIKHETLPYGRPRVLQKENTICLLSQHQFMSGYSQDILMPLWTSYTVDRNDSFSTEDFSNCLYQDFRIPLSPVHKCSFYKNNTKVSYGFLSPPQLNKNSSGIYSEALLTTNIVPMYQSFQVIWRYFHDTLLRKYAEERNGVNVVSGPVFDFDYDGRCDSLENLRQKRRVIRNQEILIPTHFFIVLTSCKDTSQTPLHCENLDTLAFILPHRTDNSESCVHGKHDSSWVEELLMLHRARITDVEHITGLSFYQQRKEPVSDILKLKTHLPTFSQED
As to the kind of experiment: h-NPP1 activity assay. The following applies: for inhibition at 100 µM: read-out: % Inhibition h-NPP1.

The target in a further experiment is T3, h-NTPDase3 (Homo sapiens, UniProt O75355).
T3 sequence (O75355 1-529): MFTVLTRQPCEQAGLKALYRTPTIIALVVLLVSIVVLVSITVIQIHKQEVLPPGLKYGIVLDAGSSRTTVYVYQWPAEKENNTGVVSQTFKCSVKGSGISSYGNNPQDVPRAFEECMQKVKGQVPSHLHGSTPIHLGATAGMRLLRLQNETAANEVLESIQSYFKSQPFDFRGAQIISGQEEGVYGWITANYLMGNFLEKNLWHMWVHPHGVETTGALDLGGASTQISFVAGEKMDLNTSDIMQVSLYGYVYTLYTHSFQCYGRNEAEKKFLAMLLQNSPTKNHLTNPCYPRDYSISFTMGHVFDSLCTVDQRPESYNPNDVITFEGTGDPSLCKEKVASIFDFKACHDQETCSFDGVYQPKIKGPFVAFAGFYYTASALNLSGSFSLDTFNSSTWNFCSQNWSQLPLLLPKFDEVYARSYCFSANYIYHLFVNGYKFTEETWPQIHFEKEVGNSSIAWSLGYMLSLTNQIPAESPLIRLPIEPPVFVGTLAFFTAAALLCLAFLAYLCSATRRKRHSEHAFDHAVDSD
As to the kind of experiment: h-NTPDase activity assay. As to conditions: for inhibition at 100 µM: read-out: % Inhibition h-NTPDase3. The procedure, abridged:
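Human NTPDase1, -2, -3 or -8 came from COS-7 cells transfected with plasmids via Lipofectamine, harvested at 44–48 h, sonicated and cleared of nuclei, with protein measured by Bradford. Enzyme per well was 12, 37, 43 or 63 ng respectively. Compound (0.1 mM final) was pre-incubated 10 min at 37 °C in 50 mM Tris–HCl, 5 mM CaCl2, pH 7.4. The reaction was started with ATP (100 µM), run 15 min, and stopped with malachite green; Pi was read at 630 nm.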

For the next experiment, the target named is T4, h-NTPDase8 (Homo sapiens, UniProt Q5MY95).
T4 sequence (Q5MY95 1-495): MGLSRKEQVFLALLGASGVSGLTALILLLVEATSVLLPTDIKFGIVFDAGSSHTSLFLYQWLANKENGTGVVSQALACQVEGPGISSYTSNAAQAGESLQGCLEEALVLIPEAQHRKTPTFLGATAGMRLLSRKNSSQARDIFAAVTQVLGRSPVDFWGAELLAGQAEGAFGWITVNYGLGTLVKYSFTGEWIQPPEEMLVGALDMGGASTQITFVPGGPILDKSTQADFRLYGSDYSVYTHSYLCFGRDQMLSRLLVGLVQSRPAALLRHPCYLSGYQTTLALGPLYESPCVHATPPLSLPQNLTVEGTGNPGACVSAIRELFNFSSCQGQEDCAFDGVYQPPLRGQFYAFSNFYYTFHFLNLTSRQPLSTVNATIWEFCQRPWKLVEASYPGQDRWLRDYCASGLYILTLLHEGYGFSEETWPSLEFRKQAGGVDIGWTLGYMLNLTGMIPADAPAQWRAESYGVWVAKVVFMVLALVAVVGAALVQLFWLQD
As to the kind of experiment: h-NTPDase activity assay. The following applies: for inhibition at 100 µM: read-out: % Inhibition h-NTPDase8, at 100 µM.

For the compound `O=C(NCc1ccc(F)cc1)c1ccc2ncccc2c1` [Compound 4b, N-(4-fluorobenzyl)quinoline-6-carboxamide], the inhibition (usually the change of the read-out against control, counted positive when it falls) at 100 µM was determined as 37% on h-e5’NT, 44.8% at h-NPP1, 67.8% on h-NTPDase3 and 83% at h-NTPDase8. Also, the IC50 (usually the midpoint of a concentration-inhibition curve) against h-NTPDase3 came to 0.35 ± 0.17 µM; at h-NTPDase8, 0.44 ± 0.08 µM.

For the compound `Cc1ccc(CNC(=O)c2ccc3ncccc3c2)cc1` [Compound 4c, N-(4-methylbenzyl)quinoline-6-carboxamide], the values for the IC50 at h-e5’NT, against h-NTPDase3 and against h-NTPDase8 were 0.19 ± 0.01 µM, 0.67 ± 0.27 µM and 0.99 ± 0.13 µM, respectively. The inhibition at 100 µM at h-e5’NT came to 50.7%; at h-NPP1 it was 45.2%; on h-NTPDase3, 78.4%; at h-NTPDase8, 70.9%.

In the case of `O=C(Nc1c(F)cccc1F)c1ccc2ncccc2c1` [Compound 4d, N-(2,6 difluorophenyl)quinoline-6-carboxamide], the inhibition at 100 µM amounted to 35.6% on h-e5’NT, 54.5% at h-NPP1, 58.4% on h-NTPDase3 and 33% at h-NTPDase8. For the same compound, the IC50 against h-NPP1 was determined as 0.73 ± 0.09 µM; on h-NTPDase3 it was 0.82 ± 0.07 µM.

As for `O=C(Nc1ccc(F)cc1F)c1ccc2ncccc2c1` [Compound 4e, N-(2,4 difluorophenyl)quinoline-6-carboxamide], the IC50 against h-e5’NT came out at 0.54 ± 0.09 µM. For the same compound, the inhibition at 100 µM is 66.9% at h-e5’NT, 34.6% on h-NPP1, 40.2% at h-NTPDase3 and 39.5% at h-NTPDase8.

Consider `O=C(Nc1ccccn1)c1ccc2ncccc2c1` [Compound 4g, N-(pyridin-2-yl)quinoline-6-carboxamide], for which the 50% inhibitory concentration (IC50) was 0.34 ± 0.07 µM at h-e5’NT and 0.32 ± 0.05 µM at h-NTPDase3. Also, the inhibition at 100 µM at h-e5’NT amounted to 82%; on h-NPP1 it was 43.7%; at h-NTPDase3, 81.7%; on h-NTPDase8 it was 20.4%.

Regarding `O=C(Nc1ccccc1I)c1ccc2ncccc2c1` [Compound 4h, N-(2-iodophenyl)quinoline-6-carboxamide], the IC50 was determined as 0.39 ± 0.1 µM on h-e5’NT, 0.88 ± 0.29 µM on h-NTPDase3 and 3.29 ± 0.36 µM against h-NTPDase8. For the same compound, the inhibition at 100 µM amounted to 87% at h-e5’NT, 33.9% at h-NPP1, 85% on h-NTPDase3 and 65.6% at h-NTPDase8.

For `O=C(Nc1ccc(I)cc1)c1ccc2ncccc2c1` [Compound 4k, N-(4-Iodophenyl)quinoline-6-carboxamide], the inhibition at 100 µM on h-e5’NT stood at 28.4%; on h-NPP1, 67.7%; at h-NTPDase3, 38.5%; at h-NTPDase8, 27%. On h-NPP1, 0.11 ± 0.02 µM corresponded to half-maximal inhibition (IC50).

Consider `Cc1ccc(F)cc1NC(=O)c1ccc2ncccc2c1` [Compound 4l, N-(5-fluoro 2-methylphenyl)quinoline-6-carboxamide], for which the IC50 against h-e5’NT was determined as 0.47 ± 0.26 µM. The inhibition at 100 µM on h-e5’NT stood at 61%; at h-NPP1 it was 29.4%; on h-NTPDase3, 36.1%; at h-NTPDase8, 26.1%.

(Values after publication PMC13022283 (Scientific Reports, 2026).)
